# Compound activity from PubChem.
# Compounds with a hit are over-represented: about 1.3% of the library has one in this group of screens.
# Lipid droplet = modulators of hepatic lipid droplet formation; AML12 mouse hepatocytes, oleate lipid droplets, BODIPY imaging; inhibition, % at 6.5 µM; 240,000 compounds, 0.4% hits;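 active means lipid droplet intensity inhibited by at least 50%, with more than 500 cells counted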
#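 System: AML12 hepatocytes (mouse). Probe or stimulus: oleic acid at 100 µM to induce lipid droplet formation. Times: overnight treatment with compound plus oleate. Detection: Image-based BODIPY and DAPI two-channel analysis. Evaluation: percent inhibition of filter-corrected integrated lipid droplet intensity per well.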
# GRK2 aptamer HTS = human GRK2 inhibition via aptamer displacement; bead flow cytometry, FAM-aptamer displacement from GRK2; inhibition of aptamer binding, % at 10 µM; 330,000 compounds, 0.59% hits; AID 488847;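 active means inhibition of aptamer binding above 40%, roughly 3 SD of noise, on plates passing a quality check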;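 further: median bead fluorescence of bound FAM aptamer so fluorescent compounds give negative values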
# Target sequence (P25098 whole entry, looked up): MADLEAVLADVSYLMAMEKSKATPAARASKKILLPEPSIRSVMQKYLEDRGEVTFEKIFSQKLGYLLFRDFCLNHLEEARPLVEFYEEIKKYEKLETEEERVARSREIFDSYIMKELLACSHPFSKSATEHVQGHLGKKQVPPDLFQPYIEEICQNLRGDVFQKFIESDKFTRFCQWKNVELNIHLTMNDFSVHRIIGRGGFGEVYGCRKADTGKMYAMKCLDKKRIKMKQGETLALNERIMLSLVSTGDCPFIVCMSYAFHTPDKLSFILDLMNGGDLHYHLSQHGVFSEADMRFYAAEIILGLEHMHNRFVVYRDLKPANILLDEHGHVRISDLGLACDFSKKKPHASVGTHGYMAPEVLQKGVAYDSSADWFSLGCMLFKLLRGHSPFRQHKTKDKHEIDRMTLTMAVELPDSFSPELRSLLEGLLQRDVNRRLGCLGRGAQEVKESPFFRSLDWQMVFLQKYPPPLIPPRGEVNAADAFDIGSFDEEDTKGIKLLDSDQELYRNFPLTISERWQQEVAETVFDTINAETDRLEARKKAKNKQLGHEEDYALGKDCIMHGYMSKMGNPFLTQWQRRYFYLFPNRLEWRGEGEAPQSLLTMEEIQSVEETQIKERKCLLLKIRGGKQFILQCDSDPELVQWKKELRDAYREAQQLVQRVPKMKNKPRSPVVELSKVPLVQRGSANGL
# VLA-4 inh = inhibition in a human VLA-4 binding assay; inhibition, % (about 7 µM as worked out from the volumes in the protocol); 330,000 compounds, 0.2% hits; VLA-4 expressing cells, ligand binding flow cytometry; P13612; AID 2557; in the data active means inhibition above about 50%
# GASC-1 inh = inhibitors of human GASC-1 (JMJD2C) demethylase; GST-JMJD2C(1-420) H3K9me3 demethylation, DELFIA europium; inhibition, % at 2.35 µM; 330,000 compounds, 0.069% hits;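 active means more than half of a compound's replicate wells show inhibition beyond 50%, single wells judged on their own value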;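 further: signal counts dimethyl H3K9 product captured on neutravidin plate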
# proCasp3 act = activates human procaspase-3. P42574. recombinant procaspase-3 D3A, Ac-DEVD-pNA absorbance 405 nm. activation, % at 8.5 µM. 330,000 compounds, 0.11% hits;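 active means activation above the mean of all tested compounds plus 3 SD, cut at about 21% in these data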
#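 Compound: 8.5 µM single point, 0.8% DMSO / Material: Autoprocessing-dead procaspase-3 D3A mutant enzyme / Timing: 1 h preincubation plus 2 h reaction at 25 °C / Medium: Zinc-free HEPES/NaCl buffer with 0.01% Triton X-100 at pH 7.4 / Technique: 405 nm absorbance of p-nitroaniline, reads at 0 and 120 min / Repeats: one well per compound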
# procasp7 counter = counter-screen: procaspase-7 (human) activation. 330,000 compounds, 0.093% hits. activation, % at 8.5 µM. recombinant procaspase-7, Ac-DEVD-pNA absorbance 405 nm; D23A/D198A/D206A triple mutant, cannot self-cleave; scale: DMSO 0, 5 µM enzyme 100. P55210. AID 463210;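 active means percent activation above the screen-wide mean plus 3 SD, cut at about 25% in these data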
#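 Material: Procaspase-7 triple mutant (PC-7 D3A) | Quantity: 2 µM procaspase-7 mutant as dispensed | Reagent: DEVD-pNA substrate | Times: 1 h preincubation, 2 h reaction | Technique: 405 nm absorbance of p-nitroaniline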
# Lipid drop inh = hepatic lipid droplet formation inhibition, confirmed; 870 compounds, 65% hits; AML12 mouse hepatocytes, BODIPY lipid droplet imaging; droplets induced with 100 µM oleic acid; shares compounds with Lipid droplet; AID 463183; inhibition, % at 5.2 µM;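 active means inhibition of lipid droplet metric at least 50%, with more than 300 cells in each of four replicates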
# AML12 cytotox = counter-screen for cytotoxicity in AML12 mouse hepatocytes; shares compounds with Lipid droplet; 870 compounds, 3% hits; AID 463200; z-score at 5 µM; DAPI nuclear morphology cytotoxicity imaging; hits give high values; cells fed 100 µM oleate overnight; in the data active means z-score above about 6.3;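 further: compound exposure lasted overnight at 37 °C before fixation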
# AML12 tox conf = confirmation of cytotoxicity in AML12 mouse hepatocytes. cytotoxicity, % at 50 µM. shares compounds with Lipid droplet. 530 tested, under 10 active. AML12 mouse hepatocyte viability, ATP luminescence; cells loaded with 100 µM oleic acid;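 active means cytotoxicity above 50% in each of four replicates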;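 further: compound exposure lasted overnight at 37 °C before the ATP read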
# Hits are given with their value; i = inactive; nt = not tested or not shown.
SMILES,Lipid droplet,GRK2 aptamer HTS,VLA-4 inh,GASC-1 inh,proCasp3 act,procasp7 counter,Lipid drop inh,AML12 cytotox,AML12 tox conf
CN(C)c1ccc(NC2=C([N+](=O)[O-])CS(=O)(=O)C2)cc1,84,i,i,i,i,i,i,i,nt
COc1ccc(Cl)cc1NC(=O)CN(C)C(=O)CCNC(=O)c1ccccc1OC,nt,i,i,nt,i,i,nt,nt,nt
CCn1cc(CCCC(=O)NCc2ccccc2OC)c2ccccc21,87.8,i,i,i,nt,nt,100.4,i,i
O=C(CN1C(=O)NC2(CCOc3ccccc32)C1=O)NCCc1ccc(F)cc1 (stereo unspecified),nt,i,i,i,i,i,nt,nt,nt
O=C(c1cc(-c2ccccc2)nc2ccccc12)N1CCN(C2CCS(=O)(=O)C2)CC1 (stereo unspecified),nt,i,i,i,i,i,nt,nt,nt
O=C(Nc1ccc(Cl)cc1C(=O)NCc1cccnc1)c1ccc(Cl)cc1Cl,66,i,i,i,i,i,88,i,nt
Cc1ccc2cc3c(nc2c1)N(c1ccccc1)CC3,i,i,i,i,i,i,nt,nt,nt
CCCN(CC(=O)Nc1c(C)cccc1CC)C(=O)SCC,i,i,i,i,i,i,nt,nt,nt
CSc1ccc(NC(=O)N2CCC(C(=O)c3ccc(F)cc3)CC2)cc1,71,i,i,i,i,i,96,i,i
CCNc1nc(N)c(C(=O)c2ccc(Cl)s2)s1,51.6,i,i,i,i,i,i,i,nt
Cc1cccc(NC(=O)CC2C(=O)NCCN2C(=O)Nc2ccc(Cl)cc2)c1 (stereo unspecified),i,i,i,i,nt,nt,nt,nt,nt
CCOc1ccccc1NC(=O)N1CCCC1C(=O)NCc1cccs1 (stereo unspecified),73.9,i,i,i,i,i,94.1,i,i
CSc1ccccc1C(=O)Nc1cccc([N+](=O)[O-])c1,i,i,i,i,i,i,nt,nt,nt
CCN(CC(=O)Nc1ccccc1C(F)(F)F)C(=O)c1cc(-c2cccs2)nn1-c1ccccc1,65,i,i,i,i,i,103,i,i
COC(=O)c1ccc(CSc2ccc3nnc(-c4ccc(F)cc4)n3n2)o1,i,i,i,i,i,i,nt,nt,nt
COc1ccc(N(Cc2cc(=O)[nH]c3ccccc23)C(C)=O)cc1,74.9,i,i,i,i,i,i,i,nt
COC(=O)[C@H](Cc1c[nH]c2ccccc12)NC(=O)CCCc1c[nH]c2ccccc12,60,i,i,i,i,i,i,i,i
COc1ccc(CCN2CC(C(=O)Nc3cc(F)ccc3F)CC2=O)cc1OC (stereo unspecified),nt,i,i,i,i,i,nt,nt,nt
COc1ccccc1N1CCN(/N=C/c2ccc([N+](=O)[O-])cc2)CC1,i,i,i,i,nt,nt,nt,nt,nt
Cc1cc(NC(=O)c2cc3ccccc3o2)cc(C)c1OCC(=O)N1CCOCC1,91,i,i,i,i,i,107,i,i
COc1ccc2nc(NC(=O)CSCc3c(C)noc3C)sc2c1,nt,i,i,i,i,i,nt,nt,nt
CC1CCN(C(=O)c2ccc3c(c2NCCO)C(=O)c2ccccc2C3=O)CC1,68,i,i,i,i,i,109,i,i
COc1cc(NC(=O)c2ccco2)c(OC)cc1NC(=O)Nc1ccccc1Cl,82,i,i,i,i,i,114,i,i
O=C1CN(C(=O)Cn2ncc(Cl)c(Cl)c2=O)c2ccccc2N1,126,nt,nt,i,nt,nt,i,i,nt
CCOc1ccc(C(C)NC(=O)Cc2ccccc2)cc1OCC (stereo unspecified),53,i,i,i,i,i,73,i,i
SMILES,Lipid droplet,GRK2 aptamer HTS,VLA-4 inh,GASC-1 inh,proCasp3 act,procasp7 counter,Lipid drop inh,AML12 cytotox,AML12 tox conf
CCn1cc(CCCC(=O)NCc2cccc(OC)c2)c2ccccc21,79.9,i,i,i,nt,nt,87.5,i,i
CCc1ccc(N(CC(=O)NC2CC2)S(=O)(=O)c2ccc(C)cc2)cc1,i,i,i,i,i,i,nt,nt,nt
O=[N+]([O-])c1ccc(N2CCN(S(=O)(=O)c3ccccc3[N+](=O)[O-])CC2)cc1NCc1cccnc1,i,i,i,i,i,i,nt,nt,nt
CCSC(=O)N(CC)CC(=O)Nc1c(CC)cccc1CC,56.4,i,i,i,i,i,86.7,i,i
Clc1ccccc1CN(Cc1ccco1)Cc1nnnn1C1CCCC1,67.9,i,i,i,i,i,i,i,nt
CC(c1ccccc1)N1CNc2c(c(=O)n(C)c(=O)n2C)C1 (stereo unspecified),nt,i,i,i,i,i,nt,nt,nt
Cc1cc(C(=O)NC(C)C2CC2)c(Cl)cc1Cl (stereo unspecified),i,i,i,i,i,i,nt,nt,nt
COc1ccc(NC(=O)Cc2c(Sc3ccccc3)c3ccccc3n2C)cc1,61,i,i,i,i,i,91,i,i
Cc1ccc(C(=O)Cc2nc3ccccc3[nH]2)cc1,i,i,i,i,i,i,nt,nt,nt
CCN(CC)c1ccc(/C=N/NC(=O)c2ccco2)c(O)c1,i,i,i,i,i,i,nt,nt,nt
Cc1ccc(C)n1-c1cc([N+](=O)[O-])ccc1-n1ccnc1,i,i,i,i,i,i,nt,nt,nt
Cc1ccc(C(=O)NCCc2nnc3ccc(SCC(=O)NCc4ccc(F)cc4)nn23)cc1,i,i,i,i,i,i,nt,nt,nt
CC(C)(C)c1ccc(-c2nnc(SCC(=O)Nc3sc4c(c3C#N)CCCC4)o2)cc1,58,i,i,i,i,i,i,i,nt
O=C(O)CCC(=O)Nc1ccc(Br)cc1C(=O)c1ccc(Cl)cc1,i,i,i,i,i,i,nt,nt,nt
COCCn1cnc2c1c(=O)[nH]c(=O)n2Cc1ccccc1,i,i,i,i,i,i,nt,nt,nt
CCc1cccc(NS(=O)(=O)c2cccc3cccnc23)c1,i,i,i,i,i,i,nt,nt,nt
Cc1c(NC(=O)c2ccc(Cl)c([N+](=O)[O-])c2)cccc1-n1cnnn1,nt,i,i,i,i,i,nt,nt,nt
Cc1ccc2nc(-c3ccc(NC(=O)CCS(=O)(=O)c4ccccc4)cc3)sc2c1,i,i,i,i,i,i,nt,nt,nt
